Data as given in ChEMBL document CHEMBL1155299, “Design, syntheses, and evaluation of Taspase1 inhibitors” (Bioorg Med Chem Lett, 2009).
Calls of active or inactive are those of the source. No cut-off for these calls is given here. Peptide text beside a SMILES is read from it.

Assays:
[1] = biological target: T1, Threonine aspartase 1 (Homo sapiens) (UniProt Q9H6P5); test: Inhibition of recombinant Taspase 1 assessed as accumulation of emitted fluorescence at 100 uM by FRET assay
T1 sequence (whole entry): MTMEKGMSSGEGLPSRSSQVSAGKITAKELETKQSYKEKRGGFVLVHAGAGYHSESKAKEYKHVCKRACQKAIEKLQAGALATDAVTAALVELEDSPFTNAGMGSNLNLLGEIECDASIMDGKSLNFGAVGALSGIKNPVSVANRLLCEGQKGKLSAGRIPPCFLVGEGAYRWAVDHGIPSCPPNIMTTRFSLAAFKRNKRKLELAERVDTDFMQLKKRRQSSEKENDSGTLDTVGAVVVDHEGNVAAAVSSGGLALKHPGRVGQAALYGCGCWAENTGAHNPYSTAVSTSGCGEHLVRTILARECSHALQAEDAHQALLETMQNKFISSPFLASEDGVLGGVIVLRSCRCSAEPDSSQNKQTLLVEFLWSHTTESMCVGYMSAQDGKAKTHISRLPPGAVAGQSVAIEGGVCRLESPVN

[2] = biological target: T1, Threonine aspartase 1 (Homo sapiens); test: Inhibition of recombinant Taspase 1 assessed as loss of processing and accumulation of full length p45 fragment by radiographic in vitro cleavage assay added 30 mins before translated p45MLL
Outline: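 Substrate was a p45MLL fragment (residues 2,500–2,800) with the CS1 site mutated to block cleavage there. It was made by in vitro translation as 35S-labelled protein, exposed to Taspase1, and cleavage was followed by radiography.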

Threonine aspartase 1 = biological target: T2, Threonine aspartase 1 (Homo sapiens, UniProt Q9H6P5); test: Inhibition of recombinant Taspase 1 assessed as accumulation of emitted fluorescence by FRET assay
T2 sequence (Q9H6P5 whole entry): T1 sequence (whole entry)

Compound | Activity [1] | Activity [2] | IC50 (Threonine aspartase 1)
CC[C@H](C)[C@H](NC(C)=O)C(=O)N[C@@H](CO)C(=O)N[C@@H](CCC(N)=O)C(=O)N[C@@H](CC(C)C)C(=O)NC1CB(O)OC1=O (some centres undefined) (HELM PEPTIDE1{[ac].I.S.Q.L.[O=C1OB(O)CC1N[*:1]]}$$$$V2.0) | inactive | – | –
CC[C@H](C)[C@H](NC(C)=O)C(=O)N[C@@H](CO)C(=O)N[C@@H](CCC(N)=O)C(=O)N[C@@H](CC(C)C)C(=O)N[C@@H](CC(=O)C1(C)CO1)C(=O)O (some centres undefined) (HELM PEPTIDE1{[ac].I.S.Q.L.[CC1(C(=O)C[C@H](N[*:1])C(=O)O)CO1]}$$$$V2.0) | – | Active | –
CCCC[C@H](NC(=O)[C@H](CC(C)C)NC(=O)[C@H](CCC(N)=O)NC(C)=O)C(=O)O (HELM PEPTIDE1{[ac].Q.L.[Nle]}$$$$V2.0) | inactive | – | –
CC[C@H](C)[C@H](NC(C)=O)C(=O)N[C@@H](CO)C(=O)N[C@@H](CCC(N)=O)C(=O)N[C@@H](CC(C)C)C(=O)N[C@H](/C=C/S(C)(=O)=O)CC(=O)O (HELM PEPTIDE1{[ac].I.S.Q.L.[CS(=O)(=O)/C=C/[C@H](CC(=O)O)N[*:1]]}$$$$V2.0) | – | Active | –
CC[C@H](C)[C@H](NC(C)=O)C(=O)N[C@@H](CO)C(=O)N[C@@H](CCC(N)=O)C(=O)N[C@@H](CC(C)C)C(=O)N[C@@H](C/C=C/S(C)(=O)=O)C(=O)O (HELM PEPTIDE1{[ac].I.S.Q.L.[CS(=O)(=O)/C=C/C[C@H](N[*:1])C(=O)O]}$$$$V2.0) | – | Active | > 100 µM

Further lines, results first:

Activity [1] | Activity [2] | IC50 (Threonine aspartase 1) | Compound
– | Active | 63.4 µM | CC[C@H](C)[C@H](NC(C)=O)C(=O)N[C@@H](CO)C(=O)N[C@@H](CCC(N)=O)C(=O)N[C@@H](CC(C)C)C(=O)N[C@@H](C/C=C/C(C)=O)C(=O)O (HELM PEPTIDE1{[ac].I.S.Q.L.[CC(=O)/C=C/C[C@H](N[*:1])C(=O)O]}$$$$V2.0)
inactive | – | – | CCCC[C@H](NC(=O)[C@H](CC(C)C)NC(=O)[C@H](CCC(N)=O)NC(=O)[C@H](CO)NC(=O)[C@@H](NC(C)=O)[C@@H](C)CC)C(=O)O (HELM PEPTIDE1{[ac].I.S.Q.L.[Nle]}$$$$V2.0)
